# Laboratory results reported in ChEMBL document CHEMBL1138529, “Efficacy, pharmacokinetics, and metabolism of tetrahydroquinoline inhibitors of Plasmodium falciparum protein farnesyltransferase” (Antimicrob Agents Chemother, 2007).
# Active and inactive are the calls of the source.
# Key:
# [1] = biological target: Vasopressin V1a receptor (Homo sapiens) (UniProt P37288); assay: Inhibition of vasopressin V1a receptor at 10 uM
# Method in brief: (§1)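 Radioligand displacement at a contract lab across a panel of 50 receptors, ion channels and transporters, single test concentration 10 μM; loss of specific ligand binding reported as percent, with >50% decrease counted as significant.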
# Mus musculus = assay: Toxicity in BALB/c mouse at 50 mg/kg, po; format: organism-based; set-up: dose 50 mg/kg, route oral; settings: in vivo
# [2] = biological target: Substance-K receptor (Homo sapiens) (UniProt P21452); assay: Inhibition of NK2 receptor at 10 uM
# Method in brief: (§2)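 Radioligand displacement screen by a contractor across 50 receptors, ion channels and transporters, test compound at 10 μM; decrease in specific ligand binding expressed as percentage, with >50% decrease taken as significant.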
# [3] = Elimination half life in BALB/c mouse at 50 mg/kg, po; format: ADME, organism-based; set-up: dose 50 mg/kg, route oral; settings: in vivo, read-out: beta t1/2
# Method in brief: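 50 mg/kg by oral gavage in 3% EtOH-7% Tween 80-90% normal saline to groups of three females (BALB/c mice, 8–10 weeks, tail bleed; Sprague-Dawley rats, 10–12 weeks, saphenous vein). Plasma extracted with acetonitrile/internal standard, LC/MS; means of three animals. Oral elimination half-life depends on absorption rate as well as elimination.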
# [4] = AUC in Sprague-Dawley rat at 50 mg/kg, po; format: ADME, organism-based; set-up: dose 50 mg/kg, route oral; settings: plasma
# Method in brief: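 Three female BALB/c mice (lines for mice, 8–10 weeks) or three female Sprague-Dawley rats (10–12 weeks) per group; 50 mg/kg oral gavage in 3% EtOH-7% Tween 80-90% normal saline. Plasma sampled at set times (tail bleed in mice, saphenous vein in rats), extracted with acetonitrile plus internal standard, quantified by LC/MS; AUC as mean of three animals.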
# Rattus norvegicus [5] = assay: Toxicity in Plasmodium berghei NK65 infected Sprague-Dawley rat assessed as effect on electrolyte levels at 50 mg/kg, perorally administered every 8 hrs for 3 days; format: organism-based; set-up: dose 50 mg/kg, route oral; settings: in vivo, po
# Method in brief: (§3)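 Female Sprague-Dawley rats, 10-12 weeks, n = 3 per schedule. Dosed 50 mg/kg by oral gavage every 8 h or every 12 h for 72 h. At the end of dosing, blood was sent to a clinical laboratory for complete blood counts, white cell differentials, electrolytes, glucose, renal function, liver enzymes and cholesterol.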
# [6] = biological target: Alpha-2A adrenergic receptor (Homo sapiens) (UniProt P08913); assay: Inhibition of alpha2 adrenergic receptor at 10 uM; method in brief: as §1
# [7] = biological target: 5-hydroxytryptamine receptor 1B (Homo sapiens) (UniProt P28222); assay: Inhibition of 5HT1B receptor at 10 uM; method in brief: as §2
# [8] = Inhibition of dopamine GABA receptor at 10 uM
# Method in brief: (§4)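 Radioligand displacement screen at a 10 μM test concentration, run by a contract lab across a panel of 50 receptors, pharmacologically active ion channels and transporters. The read-out is the decrease in specific radiolabeled ligand binding, expressed as a percentage. A decrease above 50% was considered significant.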
# [9] = biological target: Beta-1 adrenergic receptor (Homo sapiens) (UniProt P08588); assay: Inhibition of beta-1 adrenergic receptor at 10 uM; method in brief: as §1
# [10] = biological target: Histamine H1 receptor (Homo sapiens) (UniProt P35367); assay: Inhibition of histamine H1 receptor at 10 uM; method in brief: as §1
# [11] = biological target: Vasoactive intestinal polypeptide receptor 1 (Homo sapiens) (UniProt P32241); assay: Inhibition of VIP1 receptor at 10 uM; method in brief: as §2
# [12] = biological target: Muscarinic acetylcholine receptor M3 (Homo sapiens) (UniProt P20309); assay: Inhibition of muscarinic M3 receptor at 10 uM; method in brief: as §1
# Plasmodium falciparum [13] = assay: Antiplasmodial activity against chloroquine-sensitive Plasmodium falciparum 3D7 by [3H]hypoxanthine uptake; format: functional; settings: read-out: ED50 (the source's name)
# Method in brief: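 Asynchronous cultures at 0.5% parasitemia and 0.5% hematocrit in RPMI 1640 with 20% heat-inactivated human A+ plasma, exposed to serially diluted inhibitor (top final 5 μM, from DMSO stock) under 5% CO2/5% O2/90% N2 at 37°C for 48 h. [3H]hypoxanthine was then added for 24 h and harvested counts were background-subtracted against DMSO-only controls. ED50 came from linear regression, as the mean of duplicates.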
# Rattus norvegicus [14] = assay: Toxicity in Plasmodium berghei NK65 infected Sprague-Dawley rat assessed as effect on electrolyte levels at 50 mg/kg, perorally administered every 12 hrs for 3 days; format: organism-based; set-up: dose 50 mg/kg, route oral; settings: in vivo, po; method in brief: as §3
# [15] = biological target: Neuromedin-K receptor (Homo sapiens) (UniProt P29371); assay: Inhibition of NK3 receptor at 10 uM; method in brief: as §2
# [16] = biological target: 5-hydroxytryptamine receptor 5A (Homo sapiens) (UniProt P47898); assay: Inhibition of 5HT5A receptor at 10 uM; method in brief: as §2
# [17] = biological target: Sodium-dependent dopamine transporter (Homo sapiens) (UniProt Q01959); assay: Inhibition of DAT at 10 uM; method in brief: as §2
# Plasmodium falciparum [18] = assay: Antiplasmodial activity against Plasmodium falciparum by [3H]hypoxanthine uptake; format: functional; settings: read-out: ED50 (the source's name)
# Method in brief: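 Asynchronous P. falciparum (3D7 or K1) in RPMI 1640 with 20% heat-inactivated human A+ plasma, 0.5% parasitemia and 0.5% hematocrit; compound serially diluted, top final 5 μM, 48 h at 37°C under 5% CO2/5% O2/90% N2, then [8-3H]hypoxanthine 0.3 μCi added for 24 h.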
# [19] = biological target: Melanocortin receptor 4 (Homo sapiens) (UniProt P32245); assay: Inhibition of MC4 receptor at 10 uM; method in brief: as §2
# [20] = biological target: 5-hydroxytryptamine receptor 6 (Homo sapiens) (UniProt P50406); assay: Inhibition of 5HT6 receptor at 10 uM; method in brief: as §2
# Salmonella typhimurium = assay: Toxicity against Salmonella enterica serovar Typhimurium TA98; format: organism-based, Salmonella enterica subsp. enterica serovar Typhimurium; settings: in vivo
# Method in brief: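 Ames fluctuation test in S. Typhimurium TA98 (frameshift) and TA100 (base substitution), with and without rat liver S9. Tested at 5, 10, 50 and 100 μM plus higher concentrations, 48 wells each, in histidine-free liquid medium for 96 h. Growth read spectrophotometrically by pH-indicator color change. Bacterial cytotoxicity assayed in parallel at the same concentrations.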
# Rattus norvegicus [21] = assay: Toxicity in Plasmodium berghei NK65 infected Sprague-Dawley rat assessed as effect on renal function at 50 mg/kg, perorally administered every 8 hrs for 3 days; format: organism-based; set-up: dose 50 mg/kg, route oral; settings: in vivo, po; method in brief: as §3
# [22] = biological target: Muscarinic acetylcholine receptor M2 (Homo sapiens) (UniProt P08172); assay: Inhibition of muscarinic M2 receptor at 10 uM; method in brief: as §1
# [23] = biological target: Neuropeptide Y receptor type 1 (Homo sapiens) (UniProt P25929); assay: Inhibition of neuropeptide Y1 receptor at 10 uM; method in brief: as §1
# [24] = biological target: Kappa-type opioid receptor (Homo sapiens) (UniProt P41145); assay: Inhibition of kappa opioid receptor at 10 uM; method in brief: as §1
# [25] = Elimination half life in Sprague-Dawley rat at 2 mg/kg, iv; format: ADME, organism-based; set-up: dose 2 mg/kg, route intravenous; settings: in vivo, read-out: beta t1/2
# Method in brief: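 Three female Sprague-Dawley rats per group (10–12 weeks), jugular-vein catheterized; 2 mg/kg in 3% EtOH-7% Tween 80-90% normal saline given through the catheter. Plasma drawn from the catheter at set times, acetonitrile extraction with internal standard, LC/MS quantification.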
# [26] = biological target: 5-hydroxytryptamine receptor 7 (Homo sapiens) (UniProt P34969); assay: Inhibition of 5HT7 receptor at 10 uM; method in brief: as §2
# Rattus norvegicus [27] = assay: Toxicity in Plasmodium berghei NK65 infected Sprague-Dawley rat assessed as effect on blood counts at 50 mg/kg, perorally administered every 12 hrs for 3 days; format: organism-based; set-up: dose 50 mg/kg, route oral; settings: in vivo, po; method in brief: as §3
# [28] = Inhibition of alpha1 adrenergic receptor at 10 uM; method in brief: as §4
# Sequence of Sodium-dependent dopamine transporter (Homo sapiens) (Q01959 whole entry): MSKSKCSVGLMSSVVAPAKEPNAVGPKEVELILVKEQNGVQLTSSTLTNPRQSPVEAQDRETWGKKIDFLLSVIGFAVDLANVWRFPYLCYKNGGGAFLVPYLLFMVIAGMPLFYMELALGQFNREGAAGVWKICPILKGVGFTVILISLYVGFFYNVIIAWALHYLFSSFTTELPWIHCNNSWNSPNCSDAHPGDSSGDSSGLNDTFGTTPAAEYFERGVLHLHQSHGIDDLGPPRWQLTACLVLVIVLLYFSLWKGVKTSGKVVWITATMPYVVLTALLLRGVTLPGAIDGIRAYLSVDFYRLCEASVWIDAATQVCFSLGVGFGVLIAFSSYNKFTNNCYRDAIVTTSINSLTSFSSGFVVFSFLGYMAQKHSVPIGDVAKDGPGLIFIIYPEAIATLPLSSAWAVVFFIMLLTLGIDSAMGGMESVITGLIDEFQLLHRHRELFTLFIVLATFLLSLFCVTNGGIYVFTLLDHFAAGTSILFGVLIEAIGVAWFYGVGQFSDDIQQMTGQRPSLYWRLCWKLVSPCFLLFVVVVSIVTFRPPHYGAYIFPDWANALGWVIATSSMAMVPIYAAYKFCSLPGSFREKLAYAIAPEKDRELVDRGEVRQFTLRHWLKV
# Sequence of Beta-1 adrenergic receptor (Homo sapiens) (P08588 whole entry, looked up): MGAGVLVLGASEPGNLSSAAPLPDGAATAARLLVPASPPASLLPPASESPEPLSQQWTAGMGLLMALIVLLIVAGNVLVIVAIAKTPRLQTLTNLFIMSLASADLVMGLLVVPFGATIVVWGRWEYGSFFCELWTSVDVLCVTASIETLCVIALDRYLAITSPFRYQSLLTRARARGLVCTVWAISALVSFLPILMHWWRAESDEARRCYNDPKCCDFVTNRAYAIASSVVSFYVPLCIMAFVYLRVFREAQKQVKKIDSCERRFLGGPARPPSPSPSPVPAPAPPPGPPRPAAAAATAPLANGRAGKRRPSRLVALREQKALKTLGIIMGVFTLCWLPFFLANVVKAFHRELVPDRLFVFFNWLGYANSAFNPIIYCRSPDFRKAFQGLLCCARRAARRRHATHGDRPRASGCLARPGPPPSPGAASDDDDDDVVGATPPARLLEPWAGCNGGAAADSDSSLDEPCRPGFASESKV
# Sequence of 5-hydroxytryptamine receptor 5A (Homo sapiens) (P47898 whole entry): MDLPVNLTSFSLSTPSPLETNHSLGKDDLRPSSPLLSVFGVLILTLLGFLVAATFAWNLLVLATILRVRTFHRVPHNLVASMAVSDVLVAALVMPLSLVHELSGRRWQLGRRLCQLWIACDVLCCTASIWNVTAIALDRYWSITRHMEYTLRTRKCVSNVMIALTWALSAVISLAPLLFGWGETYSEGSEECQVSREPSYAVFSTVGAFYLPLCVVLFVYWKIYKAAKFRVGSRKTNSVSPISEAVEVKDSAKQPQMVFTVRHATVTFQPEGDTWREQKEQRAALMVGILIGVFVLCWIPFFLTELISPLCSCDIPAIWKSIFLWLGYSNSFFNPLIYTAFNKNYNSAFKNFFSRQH
# Sequence of 5-hydroxytryptamine receptor 1B (Homo sapiens) (P28222 whole entry): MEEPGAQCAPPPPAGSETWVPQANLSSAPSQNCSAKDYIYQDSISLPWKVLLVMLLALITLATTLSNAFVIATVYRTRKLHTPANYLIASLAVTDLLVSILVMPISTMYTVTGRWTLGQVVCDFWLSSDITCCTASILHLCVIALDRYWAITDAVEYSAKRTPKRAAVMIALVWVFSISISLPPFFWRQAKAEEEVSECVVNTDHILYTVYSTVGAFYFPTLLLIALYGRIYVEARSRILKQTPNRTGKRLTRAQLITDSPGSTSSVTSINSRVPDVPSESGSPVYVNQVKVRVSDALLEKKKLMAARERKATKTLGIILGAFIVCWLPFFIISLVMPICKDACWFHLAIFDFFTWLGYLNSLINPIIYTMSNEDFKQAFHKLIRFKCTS
# Sequence of Neuropeptide Y receptor type 1 (Homo sapiens) (P25929 whole entry): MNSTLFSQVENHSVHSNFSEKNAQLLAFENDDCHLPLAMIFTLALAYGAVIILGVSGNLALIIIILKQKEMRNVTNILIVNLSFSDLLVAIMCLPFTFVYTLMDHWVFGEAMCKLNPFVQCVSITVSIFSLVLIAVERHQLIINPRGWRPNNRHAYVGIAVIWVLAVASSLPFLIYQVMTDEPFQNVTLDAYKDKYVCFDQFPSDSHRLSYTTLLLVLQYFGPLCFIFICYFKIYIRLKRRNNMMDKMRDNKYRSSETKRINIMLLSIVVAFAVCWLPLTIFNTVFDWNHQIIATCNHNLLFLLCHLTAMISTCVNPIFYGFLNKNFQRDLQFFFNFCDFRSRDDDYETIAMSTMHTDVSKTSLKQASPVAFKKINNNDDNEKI
# Sequence of Muscarinic acetylcholine receptor M3 (Homo sapiens) (P20309 whole entry, looked up): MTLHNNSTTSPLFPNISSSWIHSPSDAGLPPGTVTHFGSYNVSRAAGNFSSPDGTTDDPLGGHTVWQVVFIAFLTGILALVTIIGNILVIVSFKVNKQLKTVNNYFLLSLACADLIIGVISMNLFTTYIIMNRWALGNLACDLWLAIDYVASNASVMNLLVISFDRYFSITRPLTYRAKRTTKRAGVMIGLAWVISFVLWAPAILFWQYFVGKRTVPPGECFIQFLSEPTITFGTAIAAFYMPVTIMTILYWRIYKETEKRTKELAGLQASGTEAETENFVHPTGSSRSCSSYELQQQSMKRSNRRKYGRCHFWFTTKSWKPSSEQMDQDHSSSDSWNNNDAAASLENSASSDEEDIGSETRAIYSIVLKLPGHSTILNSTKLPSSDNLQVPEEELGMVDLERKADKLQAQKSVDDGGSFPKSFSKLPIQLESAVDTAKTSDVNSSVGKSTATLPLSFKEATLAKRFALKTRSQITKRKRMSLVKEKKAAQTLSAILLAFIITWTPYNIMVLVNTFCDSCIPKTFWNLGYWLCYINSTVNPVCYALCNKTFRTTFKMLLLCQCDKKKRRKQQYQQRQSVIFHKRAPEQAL
# Sequence of 5-hydroxytryptamine receptor 7 (Homo sapiens) (P34969 whole entry): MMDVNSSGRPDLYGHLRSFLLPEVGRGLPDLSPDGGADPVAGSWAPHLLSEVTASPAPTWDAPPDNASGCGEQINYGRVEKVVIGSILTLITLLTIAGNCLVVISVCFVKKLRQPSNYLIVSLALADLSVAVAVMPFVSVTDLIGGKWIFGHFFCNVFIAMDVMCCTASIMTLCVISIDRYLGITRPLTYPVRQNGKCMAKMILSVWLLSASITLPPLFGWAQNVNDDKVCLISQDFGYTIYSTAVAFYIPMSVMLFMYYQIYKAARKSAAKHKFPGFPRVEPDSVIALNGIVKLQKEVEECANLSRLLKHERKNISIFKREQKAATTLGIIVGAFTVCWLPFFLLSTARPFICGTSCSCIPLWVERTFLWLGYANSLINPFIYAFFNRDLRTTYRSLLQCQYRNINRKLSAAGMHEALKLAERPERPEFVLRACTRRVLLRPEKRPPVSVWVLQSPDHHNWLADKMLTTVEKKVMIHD
# Sequence of Vasopressin V1a receptor (Homo sapiens) (P37288 whole entry, looked up): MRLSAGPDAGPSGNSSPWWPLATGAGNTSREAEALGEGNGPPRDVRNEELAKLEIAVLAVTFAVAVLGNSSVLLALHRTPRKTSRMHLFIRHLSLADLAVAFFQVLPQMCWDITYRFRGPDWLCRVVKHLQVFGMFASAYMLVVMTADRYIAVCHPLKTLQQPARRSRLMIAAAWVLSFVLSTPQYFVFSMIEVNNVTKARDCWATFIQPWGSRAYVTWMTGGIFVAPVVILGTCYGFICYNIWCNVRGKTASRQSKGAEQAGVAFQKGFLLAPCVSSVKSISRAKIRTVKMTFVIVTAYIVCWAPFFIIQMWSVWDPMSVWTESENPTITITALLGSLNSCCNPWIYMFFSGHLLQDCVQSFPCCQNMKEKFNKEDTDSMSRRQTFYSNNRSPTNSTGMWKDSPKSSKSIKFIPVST
# Sequence of Vasoactive intestinal polypeptide receptor 1 (Homo sapiens) (P32241 whole entry): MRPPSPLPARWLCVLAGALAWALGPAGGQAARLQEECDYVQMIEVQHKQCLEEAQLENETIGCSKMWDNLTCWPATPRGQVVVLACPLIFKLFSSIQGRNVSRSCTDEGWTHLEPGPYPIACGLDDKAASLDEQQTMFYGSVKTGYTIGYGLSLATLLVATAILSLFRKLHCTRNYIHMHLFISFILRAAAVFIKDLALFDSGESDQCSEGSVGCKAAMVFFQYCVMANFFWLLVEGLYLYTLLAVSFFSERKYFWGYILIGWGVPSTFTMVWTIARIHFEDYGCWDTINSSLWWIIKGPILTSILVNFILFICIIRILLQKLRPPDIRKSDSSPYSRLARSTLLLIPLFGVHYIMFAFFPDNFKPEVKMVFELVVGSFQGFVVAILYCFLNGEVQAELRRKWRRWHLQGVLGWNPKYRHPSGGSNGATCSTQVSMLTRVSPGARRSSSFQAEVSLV
# Sequence of Substance-K receptor (Homo sapiens) (P21452 whole entry): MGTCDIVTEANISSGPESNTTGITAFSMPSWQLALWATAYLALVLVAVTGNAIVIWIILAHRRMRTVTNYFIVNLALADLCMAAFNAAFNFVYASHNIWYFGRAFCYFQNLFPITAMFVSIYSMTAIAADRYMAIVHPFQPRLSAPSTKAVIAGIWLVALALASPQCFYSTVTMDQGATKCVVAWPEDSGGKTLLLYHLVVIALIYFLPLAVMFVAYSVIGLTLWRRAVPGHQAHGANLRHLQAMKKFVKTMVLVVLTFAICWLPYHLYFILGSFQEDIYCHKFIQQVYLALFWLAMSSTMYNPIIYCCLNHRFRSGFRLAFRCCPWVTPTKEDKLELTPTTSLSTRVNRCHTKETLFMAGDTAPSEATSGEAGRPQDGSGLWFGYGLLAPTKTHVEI
# Sequence of Kappa-type opioid receptor (Homo sapiens) (P41145 whole entry): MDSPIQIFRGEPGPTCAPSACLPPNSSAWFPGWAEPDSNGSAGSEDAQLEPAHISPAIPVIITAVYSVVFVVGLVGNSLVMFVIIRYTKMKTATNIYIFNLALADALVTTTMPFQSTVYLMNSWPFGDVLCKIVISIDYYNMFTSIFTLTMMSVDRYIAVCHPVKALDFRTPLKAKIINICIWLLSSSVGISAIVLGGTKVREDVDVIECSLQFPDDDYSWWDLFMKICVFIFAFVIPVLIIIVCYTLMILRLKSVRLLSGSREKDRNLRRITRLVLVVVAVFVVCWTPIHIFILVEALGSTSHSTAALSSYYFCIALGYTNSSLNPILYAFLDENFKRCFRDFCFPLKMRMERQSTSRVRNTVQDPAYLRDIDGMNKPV
smiles,measurement,setting,value
COC(=O)N1CCC(CN(C2Cc3cc(C#N)ccc3N(Cc3cncn3C)C2)S(=O)(=O)c2ccccn2)CC1 (stereo not given),inhibition,[1],81%
same,Activity,Mus musculus,Non-toxic
same,inhibition,[2],inactive
same,half-life,[3],18 min
same,AUC,[4],10.9 µM·h
same,Activity,Rattus norvegicus [5],Non-toxic
same,inhibition,[6],inactive
same,inhibition,[7],inactive
same,inhibition,[8],inactive
same,inhibition,[9],inactive
same,inhibition,[10],inactive
same,inhibition,[11],inactive
same,inhibition,[12],inactive
same,EC50,Plasmodium falciparum [13],16 nM
same,Activity,Rattus norvegicus [14],Non-toxic
same,inhibition,[15],inactive
same,inhibition,[16],inactive
same,inhibition,[17],inactive
same,EC50,Plasmodium falciparum [18],18 nM
same,inhibition,[19],inactive
same,inhibition,[20],inactive
same,Activity,Salmonella typhimurium,Non-toxic
same,Activity,Rattus norvegicus [21],Non-toxic
same,inhibition,[22],77%
same,inhibition,[23],inactive
same,inhibition,[24],inactive
same,half-life,[25],17 min
same,inhibition,[26],inactive
same,Activity,Rattus norvegicus [27],Non-toxic
same,inhibition,[28],inactive
